The results in this text go back to ChEMBL document CHEMBL3272249, “Esters of N-tert-butylarterenol. Long-acting new bronchodilators with reduced cardiac effects” (J Med Chem, 1976).

Series [1] deals with Canis familiaris. Nature of the series: Cardiotoxicity in spontaneously respiring dog assessed as time of increase in heart rate at 10 to 20 mg/kg, iv relative to control. In kind it is toxicity, organism-based, Canis lupus familiaris. The arrangement: dose 10-20 mg/kg, route intravenous. The conditions noted are these: in vivo. The gist of the method: (§1)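 Anesthetized, spontaneously respiring dogs. Heart rate monitored by lead II EKG; blood pressure from right femoral artery by pressure transducer. Rise in heart rate (beats/min) scored ±=5-15, +=20-40, ++=40-60, +++=>60, n>4/dose; duration of the rise in h. Drug stocks freshly made in distilled water, diluted in physiological saline, kept on ice.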

Series [2] relates to Canis familiaris. The experiment in a line: Bronchodilator activity in dog assessed as time of inhibition of carbachol or histamine-induced bronchoconstriction at 10 to 20 mg/kg, iv relative to control. The conditions noted are these: dose mg/kg 10-20. In kind it is functional, Canis lupus familiaris. The gist of the method:
(§2)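 Dog with airway cannulated through a nonbreathing valve. Bronchoconstriction induced by iv carbachol (2–4 µg/kg) or histamine diphosphate (20–50 µg/kg); airway pressure recorded by pressure transducer. Each compound tested against both agonists in different animals, and results were combined and averaged. Bronchodilation = % inhibition of control constriction; degree scored as +, ++, +++ (20-45, 45-70, >70%) from higher dose, ≥3 dogs/dose; duration in h.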

Series [3] has as its system Canis familiaris. The experiment in a line: Bronchodilator activity in dog assessed as degree of inhibition of carbachol or histamine-induced bronchoconstriction at 10 to 20 mg/kg, iv relative to control. The format is functional, Canis lupus familiaris. The conditions noted are these: dose mg/kg 10-20. The gist of the method: as §2
The test system of series [4] is Canis familiaris. Nature of the series: Cardiotoxicity in spontaneously respiring dog assessed as degree of increase in heart rate at 10 to 20 mg/kg, iv relative to control. The format is toxicity, organism-based, Canis lupus familiaris. The arrangement: dose 10-20 mg/kg, route intravenous. Conditions: in vivo. An outline of the steps: as §1
Series [5] relates to Canis familiaris. Nature of the series: Cardiotoxicity in spontaneously respiring dog assessed as time of increase in heart rate at 5 to 20 mg/kg, iv relative to control. The format is toxicity, organism-based, Canis lupus familiaris. The arrangement: dose 5-20 mg/kg, route intravenous. The conditions noted are these: in vivo. An outline of the steps:
as §1

Series [6] relates to Canis familiaris. The experiment in a line: Bronchodilator activity in dog assessed as time of inhibition of carbachol or histamine-induced bronchoconstriction at 5 to 20 mg/kg, iv relative to control. The format is functional, Canis lupus familiaris. Conditions: dose mg/kg 5-20. The gist of the method: as §2
Series [7] deals with Canis familiaris. The experiment in a line: Bronchodilator activity in dog assessed as degree of inhibition of carbachol or histamine-induced bronchoconstriction at 5 to 20 mg/kg, iv relative to control. Conditions: dose mg/kg 5-20. In kind it is functional, Canis lupus familiaris. An outline of the steps: as §2
For series [8], the system named is Canis familiaris. Nature of the series: Cardiotoxicity in spontaneously respiring dog assessed as degree of increase in heart rate at 5 to 20 mg/kg, iv relative to control. The arrangement: dose 5-20 mg/kg, route intravenous. The format is toxicity, organism-based, Canis lupus familiaris. The conditions noted are these: in vivo. An outline of the steps:
as §1

Series [9] concerns Canis familiaris. Nature of the series: Bronchodilator activity in dog assessed as degree of inhibition of carbachol or histamine-induced bronchoconstriction at 5 mg/kg, iv relative to control. In kind it is functional. The conditions noted are these: Canis lupus familiaris. The gist of the method:
(§3)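 Anesthetized dogs, trachea cannulated with a nonbreathing valve. Bronchoconstriction induced by iv carbachol (2–4 μg/kg) or histamine diphosphate (20–50 μg/kg) in separate animals, and airway pressure recorded by transducer. Drug stocks were made fresh in distilled water, diluted in saline and kept on ice. Read-out was percent inhibition of control constriction, averaged over at least three dogs per dose at the higher dose. Carbachol and histamine data were combined.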

Series [10] concerns Canis familiaris. The experiment in a line: Bronchodilator activity in dog assessed as time of inhibition of carbachol or histamine-induced bronchoconstriction at 5 mg/kg, iv relative to control. The format is functional, Canis lupus familiaris. The gist of the method: (§4)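 Anesthetized dogs with an airway cannula and a nonbreathing valve. Bronchoconstriction was induced by iv carbachol (2–4 μg/kg) or histamine diphosphate (20–50 μg/kg) and read as change in airway pressure by transducer. Each compound was tested against both agonists in different dogs, and the results were combined and averaged. Effect is % inhibition of control constriction, with at least three dogs per dose. Drugs were dissolved fresh in distilled water, diluted in saline and kept on ice.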

Series [11] deals with Canis familiaris. Nature of the series: Cardiotoxicity in spontaneously respiring dog assessed as degree of increase in heart rate at 5 to 10 mg/kg, iv relative to control. In kind it is toxicity, organism-based, Canis lupus familiaris. The arrangement: dose 5-10 mg/kg, route intravenous. The conditions noted are these: in vivo. An outline of the steps: (§5)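 Anesthetized, spontaneously respiring dogs. Heart rate was taken from a lead II EKG, and blood pressure from the right femoral artery by transducer. The increase in heart rate (beats/min) was scored on a graded scale with more than 4 dogs per dose, and its duration was recorded. Drugs were dissolved fresh in distilled water, diluted in physiological saline and kept on ice.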

Series [12] has as its system Canis familiaris. Nature of the series: Bronchodilator activity in dog assessed as degree of inhibition of carbachol or histamine-induced bronchoconstriction at 5 to 10 mg/kg, iv relative to control. In kind it is functional, Canis lupus familiaris. The conditions noted are these: dose mg/kg 5-10. An outline of the steps: as §3
The test system of series [13] is Canis familiaris. Nature of the series: Bronchodilator activity in dog assessed as time of inhibition of carbachol or histamine-induced bronchoconstriction at 440 to 880 mg/kg, it relative to control. The format is functional, Canis lupus familiaris. Conditions: dose mg/kg 440-880; route endotracheal. The gist of the method:
as §4

For series [14], the system named is Canis familiaris. Nature of the series: Bronchodilator activity in dog assessed as degree of inhibition of carbachol or histamine-induced bronchoconstriction at 440 to 880 mg/kg, it relative to control. The format is functional, Canis lupus familiaris. Conditions: dose mg/kg 440-880; route endotracheal. The gist of the method:
as §3

The subject of series [15] is Canis familiaris. Nature of the series: Bronchodilator activity in dog assessed as time of inhibition of carbachol or histamine-induced bronchoconstriction at 5 to 10 mg/kg, iv relative to control. In kind it is functional, Canis lupus familiaris. Conditions: dose mg/kg 5-10. An outline of the steps: as §4
The subject of series [16] is Canis familiaris. The experiment in a line: Cardiotoxicity in spontaneously respiring dog assessed as time of increase in heart rate at 5 to 10 mg/kg, iv relative to control. In kind it is toxicity, organism-based, Canis lupus familiaris. The arrangement: dose 5-10 mg/kg, route intravenous. Conditions: in vivo. The gist of the method: as §5
In series [17] the test system is Canis familiaris. The experiment in a line: Bronchodilator activity in dog assessed as degree of inhibition of carbachol or histamine-induced bronchoconstriction at 50 to 100 mg/kg, iv relative to control. The conditions noted are these: dose mg/kg 50-100. The format is functional, Canis lupus familiaris. The gist of the method:
as §3

Series [18] concerns Canis familiaris. The experiment in a line: Bronchodilator activity in dog assessed as time of inhibition of carbachol or histamine-induced bronchoconstriction at 50 to 100 mg/kg, iv relative to control. Conditions: dose mg/kg 50-100. The format is functional, Canis lupus familiaris. The gist of the method:
as §4

For series [19], the system named is Canis familiaris. Nature of the series: Cardiotoxicity in spontaneously respiring dog assessed as degree of increase in heart rate at 50 to 100 mg/kg, iv relative to control. The arrangement: dose 50-100 mg/kg, route intravenous. The format is toxicity, organism-based, Canis lupus familiaris. The conditions noted are these: in vivo. The gist of the method:
as §5

Series [20] has as its system Canis familiaris. The experiment in a line: Cardiotoxicity in spontaneously respiring dog assessed as time of increase in heart rate at 50 to 100 mg/kg, iv relative to control. The format is toxicity, organism-based, Canis lupus familiaris. The arrangement: dose 50-100 mg/kg, route intravenous. The conditions noted are these: in vivo. The gist of the method: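 Anesthetized, spontaneously respiring dogs. Heart rate monitored by lead II EKG, with blood pressure taken from the right femoral artery by pressure transducer and recorded on a polygraph. Drug stocks made fresh in distilled water, diluted in physiological saline and kept on ice. Dosing was iv, id or it as listed. The duration of the heart-rate increase was recorded in h, with more than 4 dogs per dose.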

Series [21] has as its system Canis familiaris. Nature of the series: Bronchodilator activity in dog assessed as time of inhibition of carbachol or histamine-induced bronchoconstriction at 400 to 800 mg/kg, it relative to control. Conditions: dose mg/kg 400-800; route endotracheal. In kind it is functional, Canis lupus familiaris. An outline of the steps:
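Dog airway model: anesthetized, cannulated via a nonbreathing valve, with airway pressure changes recorded after iv carbachol (2–4 μg/kg) or histamine diphosphate (20–50 μg/kg) challenge, each agonist in different animals. Compounds were given iv, intraduodenally or intratracheally from fresh aqueous stocks diluted in saline. Duration (h) of inhibition of induced bronchoconstriction was followed, and the two agonist datasets were pooled.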

Series [22] has as its system Canis familiaris. The experiment in a line: Cardiotoxicity in spontaneously respiring dog assessed as time of increase in heart rate at 400 to 800 mg/kg, it relative to control. The arrangement: dose 400-800 mg/kg, route endotracheal. Conditions: in vivo, inhaled_or_intranasal. The format is toxicity, organism-based, Canis lupus familiaris. An outline of the steps:
as §5

Series [23] has as its system Canis familiaris. Nature of the series: Bronchodilator activity in dog assessed as degree of inhibition of carbachol or histamine-induced bronchoconstriction at 400 to 800 mg/kg, it relative to control. Conditions: dose mg/kg 400-800; route endotracheal. In kind it is functional, Canis lupus familiaris. The gist of the method:
as §3

In series [24] the test system is Canis familiaris. Nature of the series: Cardiotoxicity in spontaneously respiring dog assessed as degree of increase in heart rate at 400 to 800 mg/kg, it relative to control. The format is toxicity, organism-based, Canis lupus familiaris. The arrangement: dose 400-800 mg/kg, route endotracheal. The conditions noted are these: in vivo, inhaled_or_intranasal. An outline of the steps: as §5

On to `CC(C)(C)NC[C@H](O)c1ccc(OC(=O)C(C)(C)C)c(O)c1.CS(=O)(=O)O`, for which the Time is < 0.5 h with Canis familiaris [1] and <2 h with Canis familiaris [2]. Moreover, the “inhibition (INH)” value in the series on Canis familiaris [3] is on record as 45%. Also, in the series with Canis familiaris [4], the Activity is 40%.

As to `CC(C)CC(=O)Oc1ccc([C@@H](O)CNC(C)(C)C)cc1O.CS(=O)(=O)O`, the Time was < 1 h in the series with Canis familiaris [5] and <2 h in the series with Canis familiaris [6]. Further, in the series on Canis familiaris [7], the “inhibition (INH)” value was found to be 45%. In the series with Canis familiaris [8], the Activity came out at 40%.

As for `CC(C)(C)CC(=O)Oc1ccc([C@@H](O)CNC(C)(C)C)cc1O.CS(=O)(=O)O`, in the series with Canis familiaris [9], the inhibition in vivo at 5 mg/kg was determined as 45%. Moreover, the Time with Canis familiaris [10] was >3 h.

As for `CS(=O)(=O)O.Cc1ccc(C(=O)Oc2ccc([C@@H](O)CNC(C)(C)C)cc2O)cc1`, the Activity with Canis familiaris [11] is 40 beats/min. Further, the “inhibition (INH)” value in the series on Canis familiaris [12] and in the series on Canis familiaris [14] was 45% each time. In addition, the Time was <2 h in the series on Canis familiaris [13], >3 h in the series with Canis familiaris [15] and < 0.5 h with Canis familiaris [16].

`CS(=O)(=O)O.Cc1cccc(C(=O)Oc2ccc([C@@H](O)CNC(C)(C)C)cc2O)c1`: the Time in the series with Canis familiaris [13] is <2 h; in the series on Canis familiaris [18], <2 h; with Canis familiaris [20], < 0.5 h. The “inhibition (INH)” value in the series with Canis familiaris [17] and in the series on Canis familiaris [14] was >70% in each case. For the same molecule, in the series on Canis familiaris [19], the Activity worked out at 40 beats/min.

With `COc1ccc(C(=O)Oc2ccc([C@@H](O)CNC(C)(C)C)cc2O)cc1.Cl`, the Time with Canis familiaris [21] was <2 h; in the series with Canis familiaris [22] it was < 0.5 h. Besides, in the series with Canis familiaris [23], the “inhibition (INH)” value came to 45%. In addition, the Activity in the series with Canis familiaris [24] came to 20%.
